In general, EC50 refers to the concentration needed to bring the measured effect to its halfway point. The term CC50 denotes the concentration giving 50% cytotoxicity. Lower therefore signals greater toxicity to the cells. A word on the half-life: it is how long it takes for the measured level to halve. A low value points to rapid decline. What is called IC50 is the concentration needed to halve the response being measured. The low end stands for higher potency, the high end for lower potency.

Data set [1] deals with Human immunodeficiency virus 1. In words: Antiviral activity against HIV1 RF infected in human CEM-SS cells assessed as inhibition of virus-induced cytopathic effect by XTT assay. Conditions: Human immunodeficiency virus 1, RF; call rule not given here. The data set is classed as functional, organism-based. In short, it runs like this: (§1)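 XTT cytoprotection readout in CEM-SS cells infected with HIV-1 RF or with HIV-1 NL4-3 carrying RT K103N or Y181C. EC50 is the concentration giving 50% inhibition of virus-induced cytopathic effect.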

Data set [2] relates to Human immunodeficiency virus 2. In words: Antiviral activity against HIV2 ROD infected in human MT4 cells assessed as inhibition of virus-induced cytopathic effect by MTT assay. Format: functional, organism-based. In short, it runs like this:
(§2)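 Infected MT-4 cells (HIV-1 IIIB or HIV-2 ROD), protection from viral cytopathic effect read by MTT assay; EC50 = concentration giving 50% inhibition of cytopathic effect. CC50 from mock-infected MT-4 cells.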
Background: Protection from cytopathic effect is a common read-out in antiviral testing.

For data set [3], the system named is Human immunodeficiency virus 1. In words: Antiviral activity against NNRTI-resistant HIV1 NL4-3 with reverse transcriptase K103N mutation infected in human CEM-SS cells assessed as inhibition of virus-induced cytopathic effect by XTT assay. Format: functional, organism-based. To be noted: Human immunodeficiency virus 1, NL4-3, CEM-SS. In short, it runs like this: as §1

For data set [4], the system named is Human immunodeficiency virus 1. In words: Antiviral activity against NNRTI-resistant HIV1 NL4-3 with reverse transcriptase Y181C mutation infected in human CEM-SS cells assessed as inhibition of virus-induced cytopathic effect by XTT assay. The data set is classed as functional, organism-based. To be noted: Human immunodeficiency virus 1, NL4-3, CEM-SS. The method in brief:
as §1

Data set [5] can be described thus: (§3) Cytotoxicity against human CEM-SS cells. Format: cell-based. To be noted: CEM-SS cells. The method in brief:
(§4)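 Mock-infected CEM-SS cells, handled alongside the XTT antiviral assay. CC50 is the concentration causing death of 50% of cells.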

The nature of data set [6]: (§5) Cytotoxicity against human MT4 cells. The data set is classed as cell-based. To be noted: MT4 cells. In short, it runs like this:
(§6)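 Mock-infected MT-4 cells, handled alongside the MTT antiviral assay run with HIV-1 IIIB and HIV-2 ROD. CC50 is the concentration causing death of 50% of cells.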

A short description of data set [7]: (§7) Stability in rat plasma. The data set is classed as ADME, cell-free. The method in brief:
(§8)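 Compound incubated in reconstituted rat plasma with 1,1-diphenylethylene internal standard; remaining compound quantified by reversed-phase C18 HPLC, 8:2 acetonitrile-water, column at room temperature; half-life per replicate from regression of concentration versus time, averaged over two replicates.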

Data set [8] deals with Human immunodeficiency virus type 1 reverse transcriptase (Human immunodeficiency virus 1, UniProt Q72547). In words: Inhibition of HIV1 reverse transcriptase p66/p51 using poly(rC)-oligo)dG) as template. In short, it runs like this:
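Purified recombinant HIV-1 RT p66/51 heterodimer; poly(rC)·oligo(dG) homopolymer template/primer; activity measured as 32P-labeled […] incorporated into nascent DNA across increasing inhibitor concentrations; IC50 derived.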

Data set [9] concerns Human immunodeficiency virus 1. Briefly: Antiviral activity against HIV1 3B infected in human MT4 cells assessed as inhibition of virus-induced cytopathic effect by MTT assay. The data set is classed as functional, organism-based. To be noted: Human immunodeficiency virus 1, 3B. The method in brief: as §2
Data set [10] deals with CEM-SS. The data set is described as §3. To be noted: cem-ss. The data set is classed as cell-based. The method in brief:
as §4

Data set [11] concerns MT4. The data set is described as §5. Format: cell-based. To be noted: mt4. In short, it runs like this:
as §6

The subject of data set [12] is Plasma. The description is as §7. The data set is classed as ADME, cell-free. In short, it runs like this: as §8

As to `COC(=O)CCCC=C(c1cc(Br)c(OC)c(C(=O)OC)c1)c1cc(Br)c(OC)c(C(=O)OC)c1`, the half-maximal effective concentration (EC50) was 100 nM in data set [1], “Not Active” in data set [2], 420 nM in data set [3] and 6100 nM in data set [4].
For the molecule `COC(=O)CCCC=C(c1cc(C#N)c(OC)c(C(=O)OC)c1)c1cc(C#N)c(OC)c(C(=O)OC)c1`, the EC50 in [1] was 700 nM; in [2], “Not Active”. The results for the CC50 in [5] and in data set [6] were 17000 nM and more than 100000 nM, respectively. In [7], this molecule yielded a half-life of 12.4 min.
For `COC(=O)CCC/C=C(\c1cc(C)c(OC)c(C(=O)OC)c1)c1cc(C)c2oc(=O)n(C)c2c1`, the EC50 entry in data set [2] is on record as “Not Active”.
In turn, `COc1c(C)cc(/C(=C\CCCc2nnc(C)o2)c2cc(C)c3oc(=O)n(C)c3c2)cc1C(=O)SC` yielded a 50% inhibitory concentration (IC50) in data set [8] of less than 1 nM. Moreover, the EC50 in data set [1] is 70 nM; in [9], 180 nM; in data set [2], “Not Active”; in [3], more than 100000 nM; in data set [4] it was more than 100000 nM. Further, the CC50 in data set [10] worked out at 3000 nM; in data set [11] it was 3900 nM. In [12], this molecule returned a t1/2 of 238 min.
As for `Cc1ccnc2c1NC(=O)c1cccnc1N2C1CC1` [NEVIRAPINE], the EC50 in data set [3] was found to be 600 nM; in [4] it was 800 nM.

The record behind these values is ChEMBL document CHEMBL1154166, “Crystallographic study of a novel subnanomolar inhibitor provides insight on the binding interactions of alkenyldiarylmethanes with human immunodeficiency virus-1 reverse transcriptase” (J Med Chem, 2009).
